FLuc act counter – FLuc activators, initial screening, artefact control for FLuc-dependent activation tests, biochemical, ATPlite luminescence; ATPlite luciferase biochemical, 10 min; 0 = ATP-free wells, 1 = DMSO control; Luciferin 4-monooxygenase (Photinus pyralis), P08659; activation factor at 10 µM; 200,000 tested, under 10 active;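 active = luciferase activation factor, scaled between plate controls, of at least 2 with compound at 10 µM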
Target sequence (P08659 whole entry, looked up): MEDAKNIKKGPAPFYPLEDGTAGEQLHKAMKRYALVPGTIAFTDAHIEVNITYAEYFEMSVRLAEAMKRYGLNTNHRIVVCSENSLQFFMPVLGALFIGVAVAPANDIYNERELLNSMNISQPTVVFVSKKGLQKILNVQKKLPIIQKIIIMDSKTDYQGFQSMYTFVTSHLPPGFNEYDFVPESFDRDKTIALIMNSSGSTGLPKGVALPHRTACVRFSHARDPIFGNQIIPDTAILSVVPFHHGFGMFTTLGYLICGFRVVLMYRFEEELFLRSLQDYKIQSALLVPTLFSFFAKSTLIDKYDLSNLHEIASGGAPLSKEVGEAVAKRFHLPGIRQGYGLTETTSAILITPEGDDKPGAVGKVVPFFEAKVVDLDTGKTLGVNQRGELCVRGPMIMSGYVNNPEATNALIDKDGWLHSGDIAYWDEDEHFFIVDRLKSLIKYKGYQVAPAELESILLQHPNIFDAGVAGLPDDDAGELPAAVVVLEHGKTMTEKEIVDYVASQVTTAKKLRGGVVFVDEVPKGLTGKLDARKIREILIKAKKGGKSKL
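System: luciferase plus luciferin reagent, cell-free; medium: PBS as buffer for the ATP substrate; dosing: test compounds dosed from 2 mM stocks in 100% DMSO; timing: 10 min post-reagent at room temperature; measured by: luminescence measurement of luciferase light output; evaluation: luciferase activation, seen as luminescence increase over controls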
STAT3 inh – IL-6 driven STAT3 reporter inhibitors, primary screen, U3A cells, luciferase, luminescence, MLSCN library; IL-6 STAT3-luciferase reporter; host cell line lacks STAT1; inhibition, % at 5.5 µM; 190,000 tested, 0.89% active;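 active = inhibition above the mean inhibition across all screened compounds plus 3 SD, cut at about 44% in these data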;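 also: 0% = DMSO only wells and 100% = 100 µM nifuroxazide control wells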
FLuc inhib CS – firefly luciferase enzyme inhibitors, primary screen, artefact control for luciferase-based inhibitor screens, biochemical, luminescence, ATPLite; Luciferin 4-monooxygenase (Photinus pyralis), P08659; 10 min; inhibition, % at 10 µM; 200,000 tested, 1.5% active;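 active = inhibition above about 50% when tested at 10 µM, limit read from the data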
HSP90 inh – HSP90 inhibitors, primary screen, cell lysate, luminescence; Heat shock protein HSP 90 (rabbit reticulocyte lysate; luciferase refolding); Rabbit reticulocyte lysate, luciferase refolding luminescence, 3 h; inhibition, % at 5.6 µM; 290,000 tested, 0.91% active;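 active = inhibition above the screen-wide mean plus 3 SD, computed separately per campaign, cut at about 16% in these data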;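 also: 0% = DMSO wells and 100% = 60 µM geldanamycin wells; inhibitors lower the luminescence because luciferase stays unfolded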
PPC-1+TRAIL kill – compounds killing PPC-1 cancer cells with TRAIL present, primary screen, TRAIL potentiator project, ATPLite luminescence, uHTS; PPC-1 cells + TRAIL, ATPLite viability luminescence; cell killing (% activity), % at 4 µM or 5 µM; 220,000 tested, 0.41% active;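 active = cell killing above 50% in the first pass at 4 µM, then a duplicate retest at 5 µM averaging 50% or more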;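 also: plate controls were cells with TRAIL plus DMSO for no effect and medium-only wells lacking cells for full effect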
TRAIL sens C8 – viability loss with TRAIL in NB7+C8 cells, primary screen, TRAIL sensitizer project, cell-based, ATPlite luminescence | inhibition (viability loss, TRAIL sensitization), % at 10 µM | 360,000 tested, 1% active;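 active = compounds causing at least 50% loss of cell viability in the single-dose screen, relative to plate controls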
HSP90 inh confirm – HSP90 inhibitors, confirmation, cell lysate, luminescence; shares compounds with HSP90 inh; rabbit reticulocyte lysate, luciferase refolding luminescence, 3 h; inhibition, % at 5.9 µM; 2,300 tested, 64% active; in the data active = inhibition above about 18%;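 also: 0% = vehicle wells and 100% = reference inhibitor wells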
FLuc counter – firefly luciferase inhibitors, HSP90 counter-screen, confirmation, artefact control for HSP90 inhibitor project, biochemical, luminescence, triplicate; shares compounds with HSP90 inh; purified native firefly luciferase; inhibition, % at 5.9 µM; 2,300 tested, 48% active;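 active = inhibition above the mean inhibition of all tested sample wells plus 3 SD, cut at about 10% in these data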;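 also: 0% = DMSO with luciferase and 100% = wells lacking luciferase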
* marks the source's active call; other numbers are inactive results; x = no result shown. An excerpt weighted towards active compounds, which were near 2.2% of everything screened.

SMILES	FLuc act counter	STAT3 inh	FLuc inhib CS	HSP90 inh	PPC-1+TRAIL kill	TRAIL sens C8	HSP90 inh confirm	FLuc counter
COc1ccc(C(=O)Nc2ccc3ncccc3c2)cc1	x	x	x	29*	x	83*	49*	29*
O=C(Nc1ncc([N+](=O)[O-])s1)c1cccc([N+](=O)[O-])c1	x	x	x	16*	17	46	60*	34*
COc1ccc(/C=C/c2nnc(NC(C)=O)s2)cc1	x	x	x	-3	9	34	x	x
Cc1ccc(C=C2C=C(c3ccccc3)OC2=O)cc1	x	x	x	x	x	-15	x	x
CCOC(=O)[C@]12CCCC=C1N(Cc1ccccc1)C(=O)[C@H](CC(=O)N1CCOCC1)C2	x	x	x	x	x	1	x	x
CCOc1ccc(CN2CCN(Cc3cc4ccccc4o3)CC2CCO)cc1 (stereo unspecified)	x	x	x	61*	x	-8	2	-2
O=C(CSc1nnc(-c2ccccc2)o1)N1CCCCC1	x	x	x	21*	x	-2	2	-19
Nc1c(Cl)ncnc1N/N=C/c1cccnc1	x	x	x	-1	4	-2	x	x
COc1ccc(NC(=O)CC(CC(=O)O)c2cc(OC)c(OC)c(OC)c2)cc1 (stereo unspecified)	x	x	x	-2	7	-11	x	x
C=CCc1ccc(OCCCCOc2ccc(C(=O)O)cc2)c(OC)c1	0.9	7	14	-1	19	5	x	x
CC(C)Cc1ccc(C(C)/C=C2/CCC(CN3CCCCC3)C2=O)cc1 (stereo unspecified)	x	x	x	x	x	11	x	x
Cc1nc(N/N=C/c2ccccn2)sc1C	0.1	89*	94*	80*	70*	x	90*	86*
COc1ccc(/C=N/OCC(=O)Nc2nc3ccccc3s2)cc1	1	-1	-4	-2	23	-3	x	x
CC(C)CCn1cnc2c(oc3nc4c(cc32)CCCC4)c1=O	x	x	x	19*	10	28	51*	35*
O=c1cc(-c2ccccc2)[nH]c2ccccc12	1	-22	4	-5	7	8	x	x
CN(C)S(=O)(=O)c1ccc(C(=O)Nc2nc3ccccc3[nH]2)cc1	0.8	2	24	-4	15	11	x	x
O=C(NCc1cccnc1)c1ccc(COc2ccc3c(c2)CCC3)o1	1	10	-2	-2	16	-10	x	x
CCOc1ccc(-n2nc3ccc(N)cc3n2)cc1	x	x	x	2	x	35	x	x
Cc1ccccc1CS(=O)(=O)c1cn(CC(=O)N2CCOCC2)c2ccccc12	x	x	x	-4	x	-8	x	x
CC(C)c1cccc(C(C)C)c1NC(=O)COC(=O)[C@H](C)NC(N)=O	1	4	-1	-2	15	-15	x	x
O=C(Nc1cccc(-c2ccc(N3CCOCC3)nn2)c1)c1ccc(Cl)cc1	x	x	x	x	x	19	x	x
Cc1nn(-c2ccccc2)c2sc(-c3n[nH]c(=S)o3)cc12	1.1	-3	-6	19*	-8	-29	-14	-12
O=C(CCN1C(=O)c2ccccc2C1=O)NCc1ccccc1	x	x	x	41*	x	2	0	-7
O=C(Nc1nnc(-c2cc(Cl)ccc2Cl)o1)C1=COCCO1	x	x	x	x	x	9	x	x
CCCc1ccc(OCc2ccc(C(=O)NN)o2)c(OC)c1	x	x	x	2	x	6	x	x
SMILES	FLuc act counter	STAT3 inh	FLuc inhib CS	HSP90 inh	PPC-1+TRAIL kill	TRAIL sens C8	HSP90 inh confirm	FLuc counter
COc1ccc(-c2nnc(SCC(=O)c3cc(C)n(Cc4cccs4)c3C)o2)cc1	1	-1	0	5	6	-5	x	x
c1cc2c(cc1Nc1nc(-c3ccc4c(c3)OCO4)cs1)OCCO2	0.9	9	12	37*	-3	4	23*	-10
Cc1cc(C(=O)COC(=O)c2ccccc2O)c(C)n1Cc1cccs1	0.1	104*	90*	82*	-2	90*	86*	84*
O=C(Nc1ccc(O)cc1)/C(=C\C=C\c1ccccc1)NC(=O)c1ccccc1	x	x	x	2	5	-3	x	x
CCc1ccc(OCc2ccc(C(=O)OC)o2)cc1	x	x	x	56*	x	6	75*	-14
COc1ccccc1Nc1nc(-c2sc(NC(=O)c3ccc([N+](=O)[O-])cc3)nc2C)cs1	0.9	16	5	72*	23	x	23*	-5
COC(=O)c1ccc2nc(Nc3nc4ccc(F)cc4s3)sc2c1	0.9	92*	12	83*	14	1	90*	81*
COc1ccc(S(=O)(=O)N2CCCCC2)cc1NC(=O)c1ccc([N+](=O)[O-])o1	1.1	7	-5	0	23	34	x	x
CCn1cc(/C=C(\NC(=O)c2ccccc2Cl)C(=O)N2CCN(C)CC2)c2ccccc21	x	x	x	2	x	2	x	x
O=C(C(c1ccccc1)c1ccccc1)N1CCOCC1	1	7	2	47*	2	-24	-4	-7
O=C(CSc1ccc(Br)cc1)NCC(c1ccco1)N1CCCCC1 (stereo unspecified)	x	x	x	x	x	-8	x	x
CCOC(=O)C1CCCN(C(=O)c2sc3nc(-c4ccc(OC)cc4)cn3c2C)C1 (stereo unspecified)	1.1	-22	-6	46*	3	-6	45*	-7
C[n+]1cccc2ccc3c(c21)OC(N)=C(C#N)C3c1ccccc1 (stereo unspecified)	x	x	x	9	13	-4	x	x
CCCCn1c(NC(=O)c2ccccc2Cl)c(C#N)c2nc3ccccc3nc21	1.1	13	-13	59*	14	27	46*	2
C=CCNc1nc(-c2ccc3c(c2)OCCO3)cs1	x	x	x	19*	x	21	33*	32*
COC(=O)c1ccccc1NC1=C/C(=N\S(=O)(=O)c2ccc(C(=O)O)cc2)c2ccccc2C1=O	x	x	x	77*	x	69*	92*	3
O=C1/C(=C/N(C(=O)c2ccco2)c2ccc(Br)cc2)Sc2ccccc21	0.2	2	83*	17*	15	57*	57*	61*
